According to ChEMBL document CHEMBL3098058, “Imidazole-derived agonists for the neurotensin 1 receptor” (Bioorg Med Chem Lett, 2014):
Converted amounts (≈) assume the structure as drawn. Blank lines part the entries; values can stand above or below the compound they belong to. The source made the active and inactive calls. The calls are words filed in the database; no cut-off is given here.

Experiments:
[1] = target: Neurotensin receptor type 2 (Homo sapiens, UniProt O95665); experiment: Agonist activity at NTR2 in human U2OS cells after 1 hr by beta-arrestin GFP reporter gene assay; format: cell-based
Sequence of Neurotensin receptor type 2 (O95665 whole entry): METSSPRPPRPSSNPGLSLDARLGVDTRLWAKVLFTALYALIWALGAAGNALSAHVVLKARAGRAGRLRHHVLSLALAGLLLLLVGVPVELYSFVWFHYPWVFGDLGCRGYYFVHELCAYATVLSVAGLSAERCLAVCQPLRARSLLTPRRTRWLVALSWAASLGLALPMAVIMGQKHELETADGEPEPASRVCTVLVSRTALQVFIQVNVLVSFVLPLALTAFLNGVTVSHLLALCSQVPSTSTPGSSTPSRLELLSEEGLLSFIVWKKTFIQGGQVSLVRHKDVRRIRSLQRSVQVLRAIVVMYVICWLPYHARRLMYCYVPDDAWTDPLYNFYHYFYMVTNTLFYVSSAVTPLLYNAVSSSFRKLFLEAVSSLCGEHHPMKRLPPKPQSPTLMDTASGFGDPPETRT
Summary of the method: (§1)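 High-content imaging in U2OS cells expressing the receptor of interest (NTR1, NTR2 or GPR35) plus a β-arrestin fluorescent reporter. The read-out is the location of the receptor–arrestin complex after receptor activation.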

[2] = Blood brain permeability of the compound at donor and acceptor pH 7.4 by PAMPA; format: ADME
[3] = Plasma protein binding in human at 10 uM; format: ADME, cell-free
Summary of the method: (§2)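 Plasma protein binding in human or mouse plasma at 1 μM and 10 μM compound, given as % bound.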

[4] = target: T1, Neurotensin receptor type 1 (Homo sapiens, UniProt P30989); experiment: Agonist activity at NTR1 (unknown origin) expressed in CHO-K1 cells coexpressing coexpressing beta-arrestin/N-terminal deletion mutant of beta-galactosidase fusion protein by chemiluminescence assay relative to NT peptide; format: cell-based
Summary of the method: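 PathHunter complementation in CHO-K1 cells. NTR1 is fused to the ProLink small enzyme fragment and co-expressed with a β-arrestin fusion to the N-terminal-deleted β-gal enzyme acceptor. Activation drives β-arrestin binding and β-gal fragment complementation, and enzyme activity is read by chemiluminescence.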
Target sequence in this assay (P30989 whole entry, the tested form may be a part): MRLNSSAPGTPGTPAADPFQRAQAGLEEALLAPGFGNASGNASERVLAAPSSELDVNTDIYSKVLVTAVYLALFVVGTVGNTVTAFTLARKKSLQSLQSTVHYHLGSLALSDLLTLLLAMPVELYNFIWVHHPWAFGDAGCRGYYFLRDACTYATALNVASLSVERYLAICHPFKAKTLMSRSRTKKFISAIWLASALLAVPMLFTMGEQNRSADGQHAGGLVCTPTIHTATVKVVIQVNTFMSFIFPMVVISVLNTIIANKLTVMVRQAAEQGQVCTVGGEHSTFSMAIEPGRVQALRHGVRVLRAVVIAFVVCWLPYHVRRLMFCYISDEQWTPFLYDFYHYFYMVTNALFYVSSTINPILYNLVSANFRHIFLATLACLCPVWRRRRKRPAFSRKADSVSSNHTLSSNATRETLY

[5] = Cytotoxicity in human Fa2N-4 cells after 24 hrs; format: cell-based; conditions: fa2n-4, 24 h, read-out: LC50 (the source's name)
Summary of the method: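 Fa2N-4 cells are immortalized human hepatocytes. Compounds were exposed for 24 hours. Readout is the LC50 (μM).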

[6] = Metabolic stability in mouse plasma assessed as compound remaining at 3 hrs; format: ADME, cell-free; conditions: read-out: Stability
[7] = target: T1, Neurotensin receptor type 1; experiment: Inhibition of NTS1 receptor (unknown origin)
Target sequence in this assay (P30989 whole entry, the tested form may be a part): as above

[8] = Permeability of the compound at donor and acceptor pH 7.4 by PAMPA; format: ADME
[9] = Aqueous solubility of the compound in pION buffer at pH 7.4; format: physicochemical
[10] = Aqueous solubility of the compound in pION buffer at pH 5.0; format: physicochemical
[11] = Plasma protein binding in mouse at 10 uM; format: ADME, cell-free; summary of the method: as §2
[12] = Metabolic stability in human liver microsomes assessed as compound remaining at 1 hr; format: ADME; conditions: read-out: Stability
Summary of the method: (§3)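 Compound stability in human or mouse liver homogenate/microsomes, given as % remaining at 1 hr, run in triplicate.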

[13] = target: T1, Neurotensin receptor type 1; experiment: Agonist activity at NTR1 (unknown origin) at 10 uM in presence of SR142948A
Summary of the method: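 NTR1 activation is driven by agonist at 10 μM after preincubation with a known NTR1 antagonist. Antagonist inhibition of this activation is reported as IC50.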
Target sequence in this assay (P30989 whole entry, the tested form may be a part): as above

[14] = Metabolic stability in human plasma assessed as compound remaining at 3 hrs; format: ADME, cell-free; conditions: read-out: Stability
[15] = Aqueous solubility of the compound in pION buffer at pH 6.2; format: physicochemical
[16] = target: G-protein coupled receptor 35 (Homo sapiens, UniProt Q9HC97); experiment: Agonist activity at GPR35 in human U2OS cells after 1 hr by beta-arrestin GFP reporter gene assay; format: cell-based; summary of the method: as §1
Sequence of G-protein coupled receptor 35 (Q9HC97 whole entry, the tested form may be a part): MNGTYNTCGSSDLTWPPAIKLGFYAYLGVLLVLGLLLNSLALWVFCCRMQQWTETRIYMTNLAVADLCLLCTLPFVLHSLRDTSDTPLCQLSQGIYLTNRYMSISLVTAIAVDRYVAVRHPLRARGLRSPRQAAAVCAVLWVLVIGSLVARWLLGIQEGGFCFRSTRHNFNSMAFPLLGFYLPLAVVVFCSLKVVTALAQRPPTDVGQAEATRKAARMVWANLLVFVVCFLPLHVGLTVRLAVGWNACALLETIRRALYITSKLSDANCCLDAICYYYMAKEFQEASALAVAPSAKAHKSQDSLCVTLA

[17] = target: T1, Neurotensin receptor type 1; experiment: Agonist activity at NTR1 (unknown origin) expressed in CHO-K1 cells coexpressing beta-arrestin/N-terminal deletion mutant of beta-galactosidase fusion protein by chemiluminescence assay; format: cell-based
Summary of the method: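 DiscoveRx PathHunter format. CHO-K1 cells express NTR1 fused in frame to the small ProLink β-gal fragment, stably co-expressed with β-arrestin fused to the N-terminal-deletion β-gal enzyme acceptor. Receptor activation recruits β-arrestin, which forces fragment complementation into active β-gal. The resulting enzyme activity is read by chemiluminescence. EC50 and Emax are expressed as % of NT peptide response.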
Target sequence in this assay (P30989 whole entry, looked up, stated change not applied, the tested form may be a part): as the sequence (P30989 whole entry, the tested form may be a part) above

[18] = Permeability of the compound at donor pH 5.0 and acceptor pH 7.4 by PAMPA; format: ADME
[19] = Metabolic stability in mouse liver microsomes assessed as compound remaining at 1hr; format: ADME, Microsome; conditions: read-out: Stability; summary of the method: as §3
[20] = target: T1, Neurotensin receptor type 1; experiment: Agonist activity at NTR1 in human U2OS cells after 1 hr by beta-arrestin GFP reporter gene assay relative to NT peptide; format: cell-based
Summary of the method: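 U2OS cells expressing NTR1 and a fluorescent β-arrestin reporter, imaged by high-content imaging of receptor–arrestin complex location after activation. EC50 and Emax are calculated relative to the efficacy of NT peptide at a saturating 100 nM.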
Target sequence in this assay (P30989 whole entry, the tested form may be a part): as above

[21] = Plasma protein binding in mouse at 1 uM; format: ADME, cell-free; summary of the method: as §2
[22] = Plasma protein binding in human at 1 uM; format: ADME, cell-free; summary of the method: as §2
[23] = Permeability of the compound at donor pH 6.2 and acceptor pH 7.4 by PAMPA; format: ADME
[24] = target: Sodium-dependent dopamine transporter (Homo sapiens, UniProt Q01959); experiment: Inhibition of DAT (unknown origin)
Sequence of Sodium-dependent dopamine transporter (Q01959 whole entry): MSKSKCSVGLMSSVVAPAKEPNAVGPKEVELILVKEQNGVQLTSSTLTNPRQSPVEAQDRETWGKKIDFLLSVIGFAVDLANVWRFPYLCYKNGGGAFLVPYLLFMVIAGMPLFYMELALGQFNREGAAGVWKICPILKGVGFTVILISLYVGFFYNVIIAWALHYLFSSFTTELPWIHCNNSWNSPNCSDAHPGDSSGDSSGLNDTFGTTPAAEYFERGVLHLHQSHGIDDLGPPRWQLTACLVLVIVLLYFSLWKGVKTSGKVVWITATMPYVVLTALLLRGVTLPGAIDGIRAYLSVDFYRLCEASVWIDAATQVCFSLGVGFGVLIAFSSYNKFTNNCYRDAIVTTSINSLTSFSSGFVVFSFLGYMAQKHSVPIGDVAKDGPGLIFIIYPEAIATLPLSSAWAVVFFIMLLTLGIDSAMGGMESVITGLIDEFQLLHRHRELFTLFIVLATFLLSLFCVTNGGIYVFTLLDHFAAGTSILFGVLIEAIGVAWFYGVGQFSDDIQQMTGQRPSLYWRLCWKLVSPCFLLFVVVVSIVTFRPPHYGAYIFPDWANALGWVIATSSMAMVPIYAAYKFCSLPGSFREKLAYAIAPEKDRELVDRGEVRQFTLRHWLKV

[25] = target: T1, Neurotensin receptor type 1; experiment: Ratio of EC50 for NTR1 in human U2OS cells to EC50 for NTR1 (unknown origin) expressed in CHO cells assessed as Ca2+ mobilization; format: functional, cell-based
Target sequence in this assay (P30989 whole entry, the tested form may be a part): as the sequence (P30989 whole entry, the tested form may be a part) above

[26] = target: T1, Neurotensin receptor type 1; experiment: Agonist activity at NTR1 (unknown origin) expressed in CHO cells assessed as Ca2+ mobilization by Fluo-4 NW dye-based fluorescence assay; format: functional, cell-based
Target sequence in this assay (P30989 whole entry, the tested form may be a part): as above

[27] = target: T1, Neurotensin receptor type 1; experiment: Agonist activity at NTR1 in human U2OS cells after 1 hr by beta-arrestin GFP reporter gene assay; format: cell-based; summary of the method: as §1
[28] = target: T1, Neurotensin receptor type 1; experiment: Agonist activity at NTR1 (unknown origin) expressed in CHO cells assessed as Ca2+ mobilization by Fluo-4 NW dye-based fluorescence assay relative to NT peptide; format: functional, cell-based
Mu-type opioid receptor = Mu-type opioid receptor (Homo sapiens, UniProt P35372); experiment: Inhibition of MOR (unknown origin)
Sequence of Mu-type opioid receptor (P35372 whole entry): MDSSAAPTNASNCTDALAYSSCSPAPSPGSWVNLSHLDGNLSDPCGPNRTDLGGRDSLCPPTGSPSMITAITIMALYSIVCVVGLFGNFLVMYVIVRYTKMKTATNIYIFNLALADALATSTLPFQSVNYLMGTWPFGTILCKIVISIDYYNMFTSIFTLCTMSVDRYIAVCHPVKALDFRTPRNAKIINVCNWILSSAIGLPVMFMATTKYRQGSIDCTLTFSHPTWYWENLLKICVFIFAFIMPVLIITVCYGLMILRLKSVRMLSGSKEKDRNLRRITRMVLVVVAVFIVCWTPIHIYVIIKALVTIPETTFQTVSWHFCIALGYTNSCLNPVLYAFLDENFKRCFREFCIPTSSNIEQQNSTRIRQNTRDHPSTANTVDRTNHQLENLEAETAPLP

[29] = target: Delta-type opioid receptor (Homo sapiens, UniProt P41143); experiment: Inhibition of DOR (unknown origin)
Sequence of Delta-type opioid receptor (P41143 whole entry): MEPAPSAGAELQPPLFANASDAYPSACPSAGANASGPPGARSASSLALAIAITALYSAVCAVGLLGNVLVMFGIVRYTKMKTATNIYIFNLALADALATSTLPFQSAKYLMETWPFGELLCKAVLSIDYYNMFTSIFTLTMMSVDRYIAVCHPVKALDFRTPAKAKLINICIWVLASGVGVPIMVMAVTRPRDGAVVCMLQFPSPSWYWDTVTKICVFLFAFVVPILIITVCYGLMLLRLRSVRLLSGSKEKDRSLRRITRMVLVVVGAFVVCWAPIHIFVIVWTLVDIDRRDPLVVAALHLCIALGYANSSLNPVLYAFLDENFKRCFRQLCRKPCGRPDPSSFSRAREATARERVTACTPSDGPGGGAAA

SMILES: COc1cccc(OC)c1-c1nc(C(=O)N[C@@H](CC(C)C)C(=O)O)cn1-c1ccnc2cc(Cl)ccc12
EC50 [1]: > 80 µM
permeability [2]: 12 nm/s
PPB [3]: 98.7%
Emax [4]: 100%
CC50 [5]: > 50 µM
remaining at 3 h [6]: 100%
Ki [7]: 10 µM
permeability [8]: 60 nm/s
solubility [9]: > 99 µM
solubility [10]: > 99 µM
PPB [11]: 91.4%
remaining at 1 h [12]: 100%
Activity [13]: inactive
remaining at 3 h [14]: 100%
solubility [15]: > 99 µM
EC50 [16]: > 40 µM
EC50 [17]: 6.1 µM
permeability [18]: 3630 nm/s
remaining at 1 h [19]: 59%
Emax [20]: 79%
PPB [21]: 92.2%
PPB [22]: 98.7%
permeability [23]: 170 nm/s
Ki [24]: > 10 µM
Ratio EC50 [25]: 5
EC50 [26]: 0.298 µM
EC50 [27]: 2 µM
Emax [28]: 93%

SMILES: Cc1cccc(C)c1-c1nc(C(=O)N[C@@H](CC(C)C)C(=O)O)cn1-c1ccnc2cc(Cl)ccc12
Emax [20]: 78%
EC50 [27]: 9.2 µM

SMILES: COc1ccccc1-c1cc(C(=O)N[C@H](CC(C)C)C(=O)O)nn1-c1ccnc2cc(Cl)ccc12
Emax [20]: 98%
EC50 [27]: 0.97 µM

SMILES: COc1cccc(OC)c1-c1cc(C(=O)N[C@@H](CC(C)C)C(=O)O)nn1-c1ccnc2cc(Cl)ccc12
EC50 [1]: > 80 µM
Ki (Mu-type opioid receptor): 3.4 µM
permeability [2]: 48 nm/s
PPB [3]: 99.7%
CC50 [5]: > 50 µM
remaining at 3 h [6]: 70.7%
Ki [7]: 3.3 µM
solubility [9]: > 296 µM
solubility [10]: 113 µM (≈ 59.1 µg/mL)
PPB [11]: 97.1%
Ki [29]: 5.2 µM
remaining at 1 h [12]: 76%
remaining at 3 h [14]: 88.9%
solubility [15]: > 296 µM
EC50 [16]: > 40 µM
EC50 [17]: > 33 µM
permeability [18]: 12700 nm/s
remaining at 1 h [19]: 46%
Emax [20]: 100%
PPB [21]: 96.6%
PPB [22]: 99.6%
permeability [23]: 7250 nm/s
Ki [24]: > 10 µM
Ratio EC50 [25]: 5
EC50 [26]: < 0.156 µM

SMILES: COc1cccc(OC)c1-c1nc(C(=O)N[C@@H](CC(C)C)C(=O)O)cn1-c1ccncc1
Emax [20]: 100%
EC50 [27]: 66 µM

Second part, the compound after the results:

EC50 [27]: > 80 µM
SMILES: COc1ccccc1-c1nc(C(=O)N[C@@H](CC(C)C)C(=O)O)cn1-c1ccnc2ccccc12

EC50 [27]: > 80 µM
SMILES: COc1cccc(OC)c1-c1cc(C(=O)NC2(C(=O)O)C3CC4CC(C3)CC2C4)nn1-c1ccc(C(=O)N(C)CCCN(C)C)cc1C(C)C (stereo unspecified)

Emax [20]: 100%
EC50 [27]: 56 µM
SMILES: COc1ccccc1-c1nc(C(=O)N[C@@H](CC(C)C)C(=O)O)cn1-c1ccnc2cc(Cl)ccc12

Emax [20]: 80%
EC50 [27]: 5.2 µM
SMILES: CC(C)C[C@H](NC(=O)c1cn(-c2ccnc3cc(Cl)ccc23)c(-c2c(Cl)cccc2Cl)n1)C(=O)O

EC50 [27]: > 80 µM
SMILES: COc1ccccc1-c1nc(C(=O)N[C@@H](CC(C)C)C(=O)O)cn1-c1ccncc1
